Source: ChEMBL document CHEMBL5058577, “EUbOPEN Chemogenomics Library 2 (Multiplex)” (2022)

Tested on: HEK-293T
Assay: Multiplex assay against HEK293T
Type: toxicity, cell-based
Details: human
Method in brief: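 Cells were classed with CellPathfinder machine-learning gating, first as Hoechst high-intensity objects or normal cells, then (normal cells) as healthy, pyknosed or fragmented nuclei, and finally (pyknosed cells) as mitotic or apoptotic. Staining of live cells at seeding used Hoechst33342, BioTracker Green Microtubule Cytoskeleton Dye, MitoTracker Red and Annexin V Alexa Fluor 680, with imaging on a CQ1 microscope at 37°C and 5% CO2 after compound addition. Tubulin, mitochondrial-mass and membrane-permeability phenotypes are per cents of healthy-nucleus cells.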

[1] = 12 h, 1 µM, compound concentration 1 uM, replicate 1
[2] = 12 h, 1 µM, compound concentration 1 uM, replicate 2
[3] = 12 h, 10 µM, compound concentration 10 uM, replicate 1
[4] = 12 h, 10 µM, compound concentration 10 uM, replicate 2
[5] = 24 h, 1 µM, compound concentration 1 uM, replicate 1
[6] = 24 h, 1 µM, compound concentration 1 uM, replicate 2
[7] = 24 h, 10 µM, compound concentration 10 uM, replicate 1
[8] = 24 h, 10 µM, compound concentration 10 uM, replicate 2
[9] = 48 h, 1 µM, compound concentration 1 uM, replicate 1
[10] = 48 h, 1 µM, compound concentration 1 uM, replicate 2
[11] = 48 h, 10 µM, compound concentration 10 uM, replicate 1
[12] = 48 h, 10 µM, compound concentration 10 uM, replicate 2

## CN1CCC(C(=O)c2cccc(NC(=O)c3c(F)cc(F)cc3F)n2)CC1
[1]
  Population Apoptotic (%): 32%
  Population Fragmented Nuclei (%): 5%
  Population Healthy Nuclei (%): 82%
  Population Hoechst High Intensity Objects (%): 8%
  Population Membrane Permeable-Phenotype (%): 0%
  Population Mitochondria Different-Phenotype (%): 51%
  Population Mitotic Cells (%): 67%
  Population Normal (%): 91%
  Population Pyknosed Nuclei (%): 11%
  Population Tubulin-Different-Phenotype (%): 31%
  Total Cell Count: 396
[2]
  Population Apoptotic (%): 52%
  Population Hoechst High Intensity Objects (%): 7%
  Population Mitochondria Different-Phenotype (%): 59%
  Population Mitotic Cells (%): 47%
  Population Normal (%): 92%
  Population Pyknosed Nuclei (%): 12%
  Population Tubulin-Different-Phenotype (%): 20%
  Total Cell Count: 352
[3]
  Population Apoptotic (%): 52%
  Population Fragmented Nuclei (%): 6%
  Population Healthy Nuclei (%): 80%
  Population Hoechst High Intensity Objects (%): 8%
  Population Membrane Permeable-Phenotype (%): 1%
  Population Mitochondria Different-Phenotype (%): 55%
  Population Mitotic Cells (%): 47%
  Population Normal (%): 91%
  Population Pyknosed Nuclei (%): 12%
  Population Tubulin-Different-Phenotype (%): 50%
  Total Cell Count: 445
[4]
  Population Apoptotic (%): 53%
  Population Hoechst High Intensity Objects (%): 10%
  Population Membrane Permeable-Phenotype (%): 0%
  Population Mitochondria Different-Phenotype (%): 77%
  Population Mitotic Cells (%): 46%
  Population Normal (%): 89%
  Population Pyknosed Nuclei (%): 13%
  Total Cell Count: 401
[5]
  Population Apoptotic (%): 26%
  Population Fragmented Nuclei (%): 11%
  Population Healthy Nuclei (%): 74%
  Population Hoechst High Intensity Objects (%): 4%
  Population Membrane Permeable-Phenotype (%): 0%
  Population Mitochondria Different-Phenotype (%): 30%
  Population Mitotic Cells (%): 73%
  Population Normal (%): 95%
  Population Pyknosed Nuclei (%): 13%
  Population Tubulin-Different-Phenotype (%): 20%
  Total Cell Count: 504
[6]
  Population Apoptotic (%): 42%
  Population Fragmented Nuclei (%): 8%
  Population Healthy Nuclei (%): 83%
  Population Hoechst High Intensity Objects (%): 3%
  Population Mitochondria Different-Phenotype (%): 39%
  Population Mitotic Cells (%): 57%
  Population Normal (%): 96%
  Population Pyknosed Nuclei (%): 7%
  Population Tubulin-Different-Phenotype (%): 17%
  Total Cell Count: 478
[7]
  Population Apoptotic (%): 25%
  Population Fragmented Nuclei (%): 10%
  Population Healthy Nuclei (%): 76%
  Population Hoechst High Intensity Objects (%): 6%
  Population Membrane Permeable-Phenotype (%): 0%
  Population Mitochondria Different-Phenotype (%): 48%
  Population Mitotic Cells (%): 75%
  Population Normal (%): 93%
  Population Pyknosed Nuclei (%): 13%
  Population Tubulin-Different-Phenotype (%): 41%
  Total Cell Count: 583
[8]
  Population Apoptotic (%): 52%
  Population Fragmented Nuclei (%): 8%
  Population Healthy Nuclei (%): 81%
  Population Hoechst High Intensity Objects (%): 8%
  Population Mitochondria Different-Phenotype (%): 64%
  Population Mitotic Cells (%): 47%
  Population Normal (%): 91%
  Population Pyknosed Nuclei (%): 9%
  Population Tubulin-Different-Phenotype (%): 34%
  Total Cell Count: 467
[9]
  Population Apoptotic (%): 22%
  Population Fragmented Nuclei (%): 11%
  Population Healthy Nuclei (%): 80%
  Population Hoechst High Intensity Objects (%): 3%
  Population Membrane Permeable-Phenotype (%): 1%
  Population Mitochondria Different-Phenotype (%): 19%
  Population Mitotic Cells (%): 77%
  Population Normal (%): 96%
  Population Pyknosed Nuclei (%): 7%
  Population Tubulin-Different-Phenotype (%): 12%
  Total Cell Count: 884
[10]
  Population Apoptotic (%): 34%
  Population Fragmented Nuclei (%): 9%
  Population Healthy Nuclei (%): 84%
  Population Mitochondria Different-Phenotype (%): 24%
  Population Mitotic Cells (%): 65%
  Population Pyknosed Nuclei (%): 5%
  Population Tubulin-Different-Phenotype (%): 10%
  Total Cell Count: 692
[11]
  Population Apoptotic (%): 30%
  Population Fragmented Nuclei (%): 13%
  Population Healthy Nuclei (%): 79%
  Population Hoechst High Intensity Objects (%): 4%
  Population Membrane Permeable-Phenotype (%): 0%
  Population Mitochondria Different-Phenotype (%): 35%
  Population Mitotic Cells (%): 69%
  Population Normal (%): 95%
  Population Pyknosed Nuclei (%): 7%
  Population Tubulin-Different-Phenotype (%): 23%
  Total Cell Count: 803
[12]
  Population Apoptotic (%): 28%
  Population Fragmented Nuclei (%): 10%
  Population Healthy Nuclei (%): 81%
  Population Hoechst High Intensity Objects (%): 7%
  Population Mitochondria Different-Phenotype (%): 42%
  Population Mitotic Cells (%): 71%
  Population Normal (%): 92%
  Population Tubulin-Different-Phenotype (%): 25%
  Total Cell Count: 671
